Source: ChEMBL document CHEMBL4842367, “Strategies toward Discovery of Potent and Orally Bioavailable Proteolysis Targeting Chimera Degraders of Androgen Receptor for the Treatment of Prostate Cancer” (J Med Chem, 2021)
The source made the active and inactive calls. No cut-off for these calls is given here.

What was measured:
Mus musculus [1] = assay: Reduction in AR protein level in human VCaP cells xenografted in SCID mouse tumor tissue at 10 mg/kg, po for 3 days measured after 3 to 24 hrs of treatment by Western blot analysis; format: functional, organism-based; settings: time 3.0 day
Method in brief: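 SCID mice with VCaP xenografts gavaged 10 mg/kg daily for 3 days; tumors collected at 3, 6 and 24 h after the last dose for Western blot of AR, GAPDH as loading control.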

LNCaP [2] = assay: Suppression of PSA gene expression in human LNCaP cells assessed as mRNA level treated for 24 hrs by qRT-PCR analysis; format: functional, cell-based; settings: dose 1-1000 nM
Method in brief: (§1)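 VCaP and LNCaP cells treated 24 h; PSA (KLK3) and TMPRSS2 mRNA quantified by TaqMan qRT-PCR, comparative CT method relative to GAPDH and then vehicle control.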

[3] = Drug uptake in human VCaP cells xenografted in SCID mouse tumor tissue at 20 mg/kg, po single dose measured after 24 hrs by LC-MS/MS analysis; format: ADME, organism-based, Neoplasm; settings: in vivo
Method in brief: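 Male CB17 SCID mice carried subcutaneous VCaP xenografts, implanted as 5 × 10⁶ cells in Matrigel, grown to about 200 mm³. Mice received a single oral gavage of 20 mg/kg in 100% PEG200. Tumors were collected at 6 and 24 h, three mice per time point, and frozen. They were homogenized in water/acetonitrile 4:1, protein-precipitated with cold acetonitrile, and assayed by LC-MS/MS (positive-ion MRM). Values are mean ± SD.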

VCaP [4] = assay: Suppression of PSA gene expression in human VCaP cells assessed as mRNA level treated for 24 hrs by qRT-PCR analysis; format: functional, cell-based; settings: dose 1-1000 nM; method in brief: as §1
[5] = Toxicity in SCID mouse xenografted with human VCaP cells assessed as weight loss at 40 mg/kg, po measured on day 21; format: organism-based; settings: in vivo
Method in brief: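 Male CB17 SCID mice bearing s.c. VCaP xenografts, randomized at about 150 mm³ (seven per group), gavaged daily for 21 days in 100% PEG200; body weights recorded 2–3 times per week to follow maximum weight loss.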

[6] = Reduction in PSA gene expression in human VCaP cells xenografted in SCID mouse tumor tissue assessed as reduction in mRNA level at 10 mg/kg, po for 3 days measured after 3 hrs of treatment by […]; format: functional; settings: 72 h, time 3 day
Method in brief: (§2)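 VCaP xenograft-bearing SCID mice dosed orally at 10 mg/kg daily for 3 days; tumors taken 3 h after the last dose. PSA, TMPRSS2 and FKBP5 mRNA measured by TaqMan qRT-PCR, comparative CT normalized to GAPDH and to vehicle control.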

Mus musculus [7] = assay: Reduction in AR protein level in tumor of human VCaP cells xenografted in SCID mouse at 20 mg/kg, po single dose measured after 24 hrs by Western blot analysis; format: functional, organism-based
Method in brief: (§3)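 SCID mice bearing VCaP xenografts given one oral dose of 20 mg/kg; tumors harvested at 6 and 24 h after dosing and AR protein measured by Western blot with GAPDH loading control.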

[8] = Reduction in TMPRSS2 gene expression in human VCaP cells xenografted in SCID mouse tumor tissue assessed as reduction in mRNA level at 10 mg/kg, po for 3 days measured after 3 hrs of treatment by […]; format: functional; settings: 72 h, time 3 day; method in brief: as §2
LNCaP [9] = assay: Suppression of TMPRSS2 gene expression in human LNCaP cells assessed as mRNA level treated for 24 hrs by qRT-PCR analysis; format: functional, cell-based; settings: dose 1-1000 nM; method in brief: as §1
[10] = Plasma concentration in human VCaP cells xenografted in SCID mouse at 20 mg/kg, po single dose measured after 6 hrs by LC-MS/MS analysis; format: ADME, organism-based
Method in brief: (§4)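 Single oral gavage, 20 mg/kg in 100% PEG200, to male SCID mice bearing one VCaP tumor each (about 200 mm³). Plasma and tumor taken at 6 and 24 h, three mice per time point. Tumors frozen, ground in liquid nitrogen, homogenized in water/acetonitrile 4:1, precipitated with cold acetonitrile; analysis by positive-ion MRM LC–MS/MS.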

[11] = Tmax in ICR mouse at 5 mg/kg, po measured up to 24 hrs by LC-MS/MS analysis; format: ADME, organism-based; settings: in vivo
Method in brief: (§5)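 Male ICR mice, single oral gavage (3 or 5 mg/kg) in 5% DMSO/10% solutol/85% saline, three mice per group. Separate IV tail-vein bolus group (1 or 2 mg/kg) in the same vehicle. Blood sampled at 0.083–24 h, one sample per mouse, plasma diluted threefold and analysed by LC–MS/MS; noncompartmental parameters.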

VCaP [12] = assay: Antitumor activity against human VCaP cells xenografted in SCID mouse assessed as tumor growth inhibition at 40 mg/kg, po measured on day 21 relative to control; format: functional; settings: 504 h, read-out: TGI
Method in brief: (§6)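 Male CB17 SCID mice implanted s.c. with 5 × 10⁶ VCaP cells in Matrigel; at average tumor volume 150 mm³, size-matched and randomized, seven per group. Oral gavage daily for 21 days in 100% PEG200. Tumors measured 2–3 times weekly, volume = length × width²/2; TGI (%) = (Vc − Vt)/(Vc − Vo) × 100 using group medians at start and end.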

[13] = Plasma concentration in human VCaP cells xenografted in SCID mouse at 20 mg/kg, po single dose measured after 24 hrs by LC-MS/MS analysis; format: ADME, organism-based; method in brief: as §4
[14] = Drug uptake in human VCaP cells xenografted in SCID mouse tumor tissue at 20 mg/kg, po single dose measured after 6 hrs by LC-MS/MS analysis; format: ADME, organism-based, Neoplasm; settings: in vivo; method in brief: as §4
LNCaP [15] = assay: Growth inhibition of human LNCaP cells assessed as cell viability measured after 4 days in presence of R1881 by WST-8 assay; format: functional, cell-based; settings: 96 h
Method in brief: (§7)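 LNCaP and VCaP cells exposed to compounds for 4 days in charcoal-stripped medium containing 0.1 nM R1881; viability read by WST-8 assay.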

VCaP [16] = assay: Growth inhibition of human VCaP cells assessed as cell viability measured after 4 days in presence of R1881 by WST-8 assay; format: functional, cell-based; settings: 96 h; method in brief: as §7
VCaP [17] = assay: Antitumor activity against human VCaP cells xenografted in SCID mouse assessed as tumor growth inhibition at 20 mg/kg, po measured on day 21 relative to control; format: functional; settings: 504 h, read-out: TGI; method in brief: as §6
[18] = Reduction in FKBPS gene expression in human VCaP cells xenografted in SCID mouse tumor tissue assessed as reduction in mRNA level at 10 mg/kg, po for 3 days measured after 3 hrs of treatment by […]; format: functional; settings: 72 h, time 3 day; method in brief: as §2
[19] = Oral bioavailability in ICR mouse at 5 mg/kg measured up to 24 hrs by LC-MS/MS analysis; format: ADME, organism-based; settings: in vivo; method in brief: as §5
VCaP [20] = assay: Antitumor activity against human VCaP cells xenografted in SCID mouse assessed as tumor growth inhibition at 10 mg/kg, po measured on day 21 relative to control; format: functional; settings: 504 h, read-out: TGI; method in brief: as §6
VCaP [21] = assay: Suppression of TMPRSS2 gene expression in human VCaP cells assessed as mRNA level treated for 24 hrs by qRT-PCR analysis; format: functional, cell-based; settings: dose 1-1000 nM; method in brief: as §1
[22] = target: Protein cereblon/Androgen receptor (Homo sapiens, UniProt P10275+Q96SW2); assay: Protac activity at CRBN/AR in human VCaP cells assessed as induction of AR degradation measured after 24 hrs by western blot analysis
Sequence of Protein cereblon/Androgen receptor (P10275 whole entry): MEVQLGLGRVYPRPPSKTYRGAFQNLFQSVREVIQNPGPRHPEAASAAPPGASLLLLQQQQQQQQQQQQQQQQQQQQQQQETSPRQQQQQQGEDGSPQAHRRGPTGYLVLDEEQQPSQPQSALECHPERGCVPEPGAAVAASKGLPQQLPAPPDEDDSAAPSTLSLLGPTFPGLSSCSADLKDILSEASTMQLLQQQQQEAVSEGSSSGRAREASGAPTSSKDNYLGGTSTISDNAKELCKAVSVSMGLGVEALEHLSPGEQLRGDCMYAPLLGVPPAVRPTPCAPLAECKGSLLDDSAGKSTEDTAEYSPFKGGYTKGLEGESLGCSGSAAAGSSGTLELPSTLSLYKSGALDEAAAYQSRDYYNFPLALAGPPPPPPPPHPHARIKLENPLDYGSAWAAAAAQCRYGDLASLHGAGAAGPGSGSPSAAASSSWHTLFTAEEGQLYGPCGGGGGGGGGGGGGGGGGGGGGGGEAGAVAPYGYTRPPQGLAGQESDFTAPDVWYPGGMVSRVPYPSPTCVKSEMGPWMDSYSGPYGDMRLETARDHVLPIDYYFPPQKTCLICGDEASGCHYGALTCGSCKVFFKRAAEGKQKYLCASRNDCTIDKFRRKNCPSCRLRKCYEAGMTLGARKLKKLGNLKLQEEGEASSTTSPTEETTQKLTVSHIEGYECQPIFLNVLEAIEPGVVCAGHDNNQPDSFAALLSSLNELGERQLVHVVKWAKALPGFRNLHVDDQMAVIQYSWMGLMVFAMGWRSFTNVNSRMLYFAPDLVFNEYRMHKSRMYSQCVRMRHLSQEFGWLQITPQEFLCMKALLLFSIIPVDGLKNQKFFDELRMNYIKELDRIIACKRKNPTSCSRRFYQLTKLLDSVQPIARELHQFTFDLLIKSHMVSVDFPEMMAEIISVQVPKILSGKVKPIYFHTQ
Sequence of Protein cereblon/Androgen receptor (Q96SW2 whole entry): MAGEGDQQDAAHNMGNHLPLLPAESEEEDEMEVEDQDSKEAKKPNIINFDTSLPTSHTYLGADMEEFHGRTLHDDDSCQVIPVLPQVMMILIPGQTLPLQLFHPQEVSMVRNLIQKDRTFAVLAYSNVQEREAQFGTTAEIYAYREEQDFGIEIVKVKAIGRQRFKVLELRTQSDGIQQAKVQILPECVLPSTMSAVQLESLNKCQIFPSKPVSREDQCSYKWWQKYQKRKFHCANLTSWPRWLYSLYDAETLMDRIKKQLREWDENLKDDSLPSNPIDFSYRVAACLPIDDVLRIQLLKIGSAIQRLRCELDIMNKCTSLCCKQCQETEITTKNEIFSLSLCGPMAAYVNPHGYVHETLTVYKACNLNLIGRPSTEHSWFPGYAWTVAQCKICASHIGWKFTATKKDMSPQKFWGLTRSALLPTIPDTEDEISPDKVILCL

[23] = Oral bioavailability in ICR mouse at 3 mg/kg measured up to 24 hrs by LC-MS/MS analysis; format: ADME, organism-based; settings: in vivo; method in brief: as §5
[24] = Tmax in ICR mouse at 3 mg/kg, po measured up to 24 hrs by LC-MS/MS analysis; format: ADME, organism-based; settings: in vivo; method in brief: as §5
[25] = Half life in ICR mouse at 1 mg/kg, iv measured up to 24 hrs by LC-MS/MS analysis; format: ADME, organism-based; settings: in vivo
Method in brief: (§8)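 Male ICR mice received a single tail-vein IV bolus in 5% DMSO/10% solutol/85% saline at 5 mL/kg. Blood was taken at 0.083, 0.25, 0.5, 1, 2, 4, 6, 8 and 24 h, with n = 3 per time point and each mouse sampled once. Plasma supernatant was diluted three times with water and analysed by LC-MS/MS, and terminal T1/2 was derived noncompartmentally.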

Mus musculus [26] = assay: Reduction in AR protein level in tumor of human VCaP cells xenografted in SCID mouse at 20 mg/kg, po single dose measured after 6 hrs by Western blot analysis; format: functional, organism-based; method in brief: as §3
[27] = Half life in ICR mouse at 2 mg/kg, iv measured up to 24 hrs by LC-MS/MS analysis; format: ADME, organism-based; settings: in vivo; method in brief: as §8

Row | SMILES | Drug uptake [3] [ng/g] | concentration at 6 h [10] [ng/mL] | Tmax [11] [h] | concentration at 24 h [13] [ng/mL] | Drug uptake [14] | IC50 (LNCaP [15]) [nM] | IC50 (VCaP [16]) [nM] | F [19] [%] | EC50 [22] [nM] | Activity (Mus musculus [7]) | further results
1 | CC1(C)[C@H](NC(=O)c2ccc(N3CCN(CC4CCN(c5ccc6c(c5)C(=O)N(C5CCC(=O)NC5=O)C6=O)CC4)CC3)cc2)C(C)(C)[C@H]1Oc1ccc(C#N)c(Cl)c1 (stereo partly drawn) | 1510 | 1510 | 4.7 | 1660 | 635 ng/g | 5 | 4 | 67 | 0.3 | Active | Activity (Mus musculus [1]): Active; Activity (LNCaP [2]): Dose-Dependent Effect; Activity (VCaP [4]): Dose-Dependent Effect; Activity [5]: ≤ 5%; inhibition in vivo at 10 mg/kg [6]: > 50%; inhibition in vivo at 10 mg/kg [8]: > 50%; Activity (LNCaP [9]): Dose-Dependent Effect; inhibition in vivo at 40 mg/kg (VCaP [12]): 63%; inhibition in vivo at 20 mg/kg (VCaP [17]): 69%; inhibition in vivo at 10 mg/kg [18]: > 50%; inhibition in vivo at 10 mg/kg (VCaP [20]): 46%; Activity (VCaP [21]): Dose-Dependent Effect
2 | CC1(C)[C@H](NC(=O)c2ccc(N3CCC(N4CCN(c5ccc6c(c5)C(=O)N(C5CCC(=O)NC5=O)C6=O)CC4)CC3)cc2)C(C)(C)[C@H]1Oc1ccc(C#N)c(Cl)c1 (stereo partly drawn) | – | – | – | – | – | – | – | – | 0.1 | – | F [23]: 24%; Tmax [24]: 6 h; t1/2 [25]: 21 h
3 | CNC(=O)c1ccc(N2C(=S)N(c3ccc(C#N)c(C(F)(F)F)c3)C(=O)C2(C)C)cc1F [ENZALUTAMIDE] | – | – | – | – | – | – | – | – | – | – | inhibition in vivo at 40 mg/kg (VCaP [12]): 39%
4 | CC1(C)[C@H](NC(=O)c2ccc(N3CCN(C4CCN(c5ccc6c(c5)C(=O)N(C5CCC(=O)NC5=O)C6=O)CC4)CC3)cc2)C(C)(C)[C@H]1Oc1ccc(C#N)c(Cl)c1 (stereo partly drawn) | 685 | 803 | 4 | 776 | 315 ng/kg | – | – | 37 | 0.8 | Active | Activity (Mus musculus [26]): Active
5 | CN1CCN(c2ccc(C(=O)N[C@H]3C(C)(C)[C@H](Oc4ccc(C#N)c(Cl)c4)C3(C)C)cc2)CC1 | – | – | – | – | – | 81 | 49 | – | – | – | –

Further lines, with some results ahead:

Row | Drug uptake [3] [ng/g] | concentration at 6 h [10] [ng/mL] | Tmax [11] [h] | concentration at 24 h [13] [ng/mL] | Drug uptake [14] | IC50 (LNCaP [15]) [nM] | IC50 (VCaP [16]) [nM] | F [19] [%] | EC50 [22] [nM] | SMILES | Activity (Mus musculus [7]) | further results
6 | – | – | – | – | – | 237 | 783 | – | – | CN1C(=O)CCC(N2C(=O)c3ccc(N4CCC(CN5CCN(c6ccc(C(=O)N[C@H]7C(C)(C)[C@H](Oc8ccc(C#N)c(Cl)c8)C7(C)C)cc6)CC5)CC4)cc3C2=O)C1=O (stereo partly drawn) | – | –
7 | 1740 | 1360 | 4 | 1670 | 718 ng/g | – | – | 75 | 0.2 | CC1(C)[C@H](NC(=O)c2ccc(N3CCN(CC4CN(c5ccc6c(c5)C(=O)N(C5CCC(=O)NC5=O)C6=O)C4)CC3)cc2)C(C)(C)[C@H]1Oc1ccc(C#N)c(Cl)c1 (stereo partly drawn) | Active | t1/2 [27]: 17.8 h
8 | – | – | – | – | – | – | – | – | 0.4 | CC1(C)[C@H](NC(=O)c2ccc(N3CCC(CN4CCN(c5ccc6c(c5)C(=O)N(C5CCC(=O)NC5=O)C6=O)CC4)CC3)cc2)C(C)(C)[C@H]1Oc1ccc(C#N)c(Cl)c1 (stereo partly drawn) | – | F [23]: 33%; Tmax [24]: 4.7 h; t1/2 [25]: 25.5 h
